Measurements: ChEMBL document CHEMBL1629431, “Synthesis and antitumor activity of some 2, 3-disubstituted quinazolin-4(3H)-ones and 4, 6- disubstituted- 1, 2, 3, 4-tetrahydroquinazolin-2H-ones” (2010)

Assays:
Type in all cases: functional
[1] = tested on: T47D; test: Growth inhibition of human T47D cells at 10 uM after 48 hrs by coulter counter method; conditions: read-out: GI
Procedure, shortened: (§1)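 Single high-dose NCI 60-cell-line panel screen across nine tumor subpanels. Test solutions (0.2 mL) were added in duplicate to wells holding 1.8 mL of culture at 6 × 10⁴ cells/mL. Controls got PBS and DMSO at identical dilutions. Incubation was 48 h at 37 °C in humidified 5% CO₂. Cells were diluted 10-fold in saline, Coulter-counted and dilution-corrected. Results were expressed as percent growth inhibition versus control.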

[2] = tested on: BT-549; test: Growth inhibition of human BT549 cells at 10 uM after 48 hrs by coulter counter method; conditions: BT-549, 48 h, read-out: GI; procedure, shortened: as §1
[3] = tested on: MDA-MB-231; test: Growth inhibition of human MDA-MB-231 cells at 10 uM after 48 hrs by coulter counter method; conditions: MDA-MB-231, 48 h, read-out: GI; procedure, shortened: as §1
[4] = tested on: NCI-H23; test: Growth inhibition of human NCI-H23 cells at 10 uM after 48 hrs by coulter counter method; conditions: NCI-H23, 48 h, read-out: GI; procedure, shortened: as §1
[5] = tested on: SNB-75; test: Growth inhibition of human SNB75 cells at 10 uM after 48 hrs by coulter counter method; conditions: SNB-75, 48 h, read-out: GI; procedure, shortened: as §1
[6] = tested on: HT-29; test: Growth inhibition of human HT-29 cells at 10 uM after 48 hrs by coulter counter method; conditions: HT-29, 48 h, read-out: GI; procedure, shortened: as §1
[7] = tested on: HL-60(TB); test: Growth inhibition of human HL-60(TB) cells at 10 uM after 48 hrs by coulter counter method; conditions: HL-60, 48 h, read-out: GI
Procedure, shortened: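 Part of the NCI 60-cell-line single-high-dose panel. Cells were seeded at 6 × 10⁴ cells/mL with test solution in duplicate wells, alongside PBS/DMSO controls at identical dilutions. Plates were held 48 h at 37 °C in a humidified 5% CO₂ incubator. Cells were then diluted 10-fold in saline and counted by Coulter counter, with counts corrected for dilution. Results are percent growth of treated cells, reported as GI %.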

[8] = tested on: U-251; test: Growth inhibition of human U251 cells at 10 uM after 48 hrs by coulter counter method; conditions: U-251, 48 h, read-out: GI; procedure, shortened: as §1
[9] = tested on: SN12C; test: Growth inhibition of human SN12C cells at 10 uM after 48 hrs by coulter counter method; conditions: read-out: GI; procedure, shortened: as §1
[10] = tested on: OVCAR-8; test: Growth inhibition of human OVCAR8 cells at 10 uM after 48 hrs by coulter counter method; conditions: OVCAR-8, 48 h, read-out: GI; procedure, shortened: as §1
[11] = Growth inhibition of human Hs 578T cells at 10 uM after 48 hrs by coulter counter method; conditions: read-out: GI; procedure, shortened: as §1
[12] = tested on: CAKI-1; test: Growth inhibition of human Caki1 cells at 10 uM after 48 hrs by coulter counter method; conditions: CAKI-1, 48 h, read-out: GI; procedure, shortened: as §1
[13] = tested on: MDA-MB-468; test: Growth inhibition of human MDA-MB-468 cells at 10 uM after 48 hrs by coulter counter method; conditions: MDA-MB-468, 48 h, read-out: GI; procedure, shortened: as §1
[14] = tested on: A549; test: Growth inhibition of human A549 cells at 10 uM after 48 hrs by coulter counter method; conditions: A549, 48 h, read-out: GI; procedure, shortened: as §1
[15] = tested on: UACC-62; test: Growth inhibition of human UACC62 cells at 10 uM after 48 hrs by coulter counter method; conditions: UACC-62, 48 h, read-out: GI; procedure, shortened: as §1
[16] = tested on: K562; test: Growth inhibition of human K562 cells at 10 uM after 48 hrs by coulter counter method; conditions: K562, 48 h, read-out: GI; procedure, shortened: as §1
[17] = tested on: SF-268; test: Growth inhibition of human SF268 cells at 10 uM after 48 hrs by coulter counter method; conditions: SF-268, 48 h, read-out: GI; procedure, shortened: as §1
[18] = tested on: MCF7; test: Growth inhibition of human MCF7 cells at 10 uM after 48 hrs by coulter counter method; conditions: MCF7, 48 h, read-out: GI; procedure, shortened: as §1
[19] = tested on: OVCAR-4; test: Growth inhibition of human OVCAR4 cells at 10 uM after 48 hrs by coulter counter method; conditions: OVCAR-4, 48 h, read-out: GI; procedure, shortened: as §1
[20] = tested on: 786-0; test: Growth inhibition of human 786-0 cells at 10 uM after 48 hrs by coulter counter method; conditions: 786-0, 48 h, read-out: GI; procedure, shortened: as §1
[21] = tested on: NCI-H226; test: Growth inhibition of human NCI-H226 cells at 10 uM after 48 hrs by coulter counter method; conditions: NCI-H226, 48 h, read-out: GI; procedure, shortened: as §1
[22] = tested on: NCI-H522; test: Growth inhibition of human NCI-H522 cells at 10 uM after 48 hrs by coulter counter method; conditions: NCI-H522, 48 h, read-out: GI; procedure, shortened: as §1
[23] = tested on: HCT-116; test: Growth inhibition of human HCT116 cells at 10 uM after 48 hrs by coulter counter method; conditions: HCT-116, 48 h, read-out: GI; procedure, shortened: as §1
[24] = tested on: KM12; test: Growth inhibition of human KM12 cells at 10 uM after 48 hrs by coulter counter method; conditions: KM12, 48 h, read-out: GI; procedure, shortened: as §1
[25] = tested on: SK-OV-3; test: Growth inhibition of human SKOV3 cells at 10 uM after 48 hrs by coulter counter method; conditions: SK-OV-3, 48 h, read-out: GI; procedure, shortened: as §1
[26] = tested on: SF-539; test: Growth inhibition of human SF539 cells at 10 uM after 48 hrs by coulter counter method; conditions: SF-539, 48 h, read-out: GI; procedure, shortened: as §1
[27] = tested on: SK-MEL-2; test: Growth inhibition of human SK-MEL-2 cells at 10 uM after 48 hrs by coulter counter method; conditions: SK-MEL-2, 48 h, read-out: GI; procedure, shortened: as §1
[28] = tested on: COLO 205; test: Growth inhibition of human COLO205 cells at 10 uM after 48 hrs by coulter counter method; conditions: COLO 205, 48 h, read-out: GI; procedure, shortened: as §1
[29] = tested on: HOP-92; test: Growth inhibition of human HOP92 cells at 10 uM after 48 hrs by coulter counter method; conditions: HOP-92, 48 h, read-out: GI; procedure, shortened: as §1
[30] = tested on: UO-31; test: Growth inhibition of human UO31 cells at 10 uM after 48 hrs by coulter counter method; conditions: UO-31, 48 h, read-out: GI; procedure, shortened: as §1
[31] = tested on: PC-3; test: Growth inhibition of human PC3 cells at 10 uM after 48 hrs by coulter counter method; conditions: PC-3, 48 h, read-out: GI; procedure, shortened: as §1
[32] = tested on: M14; test: Growth inhibition of human M14 cells at 10 uM after 48 hrs by coulter counter method; conditions: M14, 48 h, read-out: GI; procedure, shortened: as §1
[33] = tested on: SK-MEL-28; test: Growth inhibition of human SK-MEL-28 cells at 10 uM after 48 hrs by coulter counter method; conditions: SK-MEL-28, 48 h, read-out: GI; procedure, shortened: as §1
[34] = tested on: CCRF-CEM; test: Growth inhibition of human CCRF-CEM cells at 10 uM after 48 hrs by coulter counter method; conditions: read-out: GI; procedure, shortened: as §1
[35] = tested on: MOLT-4; test: Growth inhibition of human MOLT4 cells at 10 uM after 48 hrs by coulter counter method; conditions: MOLT-4, 48 h, read-out: GI; procedure, shortened: as §1

Structure (SMILES)	inhibition of growth at 10 µM [1] [%]	inhibition of growth at 10 µM [2] [%]	inhibition of growth at 10 µM [3] [%]	inhibition of growth at 10 µM [4] [%]	inhibition of growth at 10 µM [5] [%]	inhibition of growth at 10 µM [6] [%]	inhibition of growth at 10 µM [7] [%]	inhibition of growth at 10 µM [8] [%]	inhibition of growth at 10 µM [9] [%]	inhibition of growth at 10 µM [10] [%]	inhibition of growth at 10 µM [11] [%]	inhibition of growth at 10 µM [12] [%]	inhibition of growth at 10 µM [13] [%]	inhibition of growth at 10 µM [14] [%]	inhibition of growth at 10 µM [15] [%]	inhibition of growth at 10 µM [16] [%]	inhibition of growth at 10 µM [17] [%]	inhibition of growth at 10 µM [18] [%]	inhibition of growth at 10 µM [19] [%]	inhibition of growth at 10 µM [20] [%]	also measured
CCn1c(-n2ccnc2)nc2ccccc2c1=O	30	30	30	30	30	30	30	30	30	30	30	46.3	30	30	30	37.9	30	30	30	30	inhibition of growth at 10 µM [21]: 30%; inhibition of growth at 10 µM [22]: 30%; inhibition of growth at 10 µM [23]: 30%; inhibition of growth at 10 µM [24]: 30%; inhibition of growth at 10 µM [25]: 30%; inhibition of growth at 10 µM [26]: 30%; inhibition of growth at 10 µM [27]: 30%; inhibition of growth at 10 µM [28]: 30%; inhibition of growth at 10 µM [29]: 30%; inhibition of growth at 10 µM [30]: 30%; inhibition of growth at 10 µM [31]: 30%; inhibition of growth at 10 µM [32]: 30%; inhibition of growth at 10 µM [33]: 30%; inhibition of growth at 10 µM [34]: 30%
O=c1c2ccccc2nc(-n2ccnc2)n1-c1ccccc1	30	30	30	30	30	30	30	30	30	30	30	30	30	30	30	30	30	30	30	30	inhibition of growth at 10 µM [35]: 30%; inhibition of growth at 10 µM [21]: 30%; inhibition of growth at 10 µM [22]: 30%; inhibition of growth at 10 µM [23]: 30%; inhibition of growth at 10 µM [24]: 30%; inhibition of growth at 10 µM [25]: 30%; inhibition of growth at 10 µM [26]: 30%; inhibition of growth at 10 µM [27]: 30%; inhibition of growth at 10 µM [29]: 76.6%; inhibition of growth at 10 µM [30]: 30%; inhibition of growth at 10 µM [31]: 30%; inhibition of growth at 10 µM [32]: 30%; inhibition of growth at 10 µM [33]: 30%; inhibition of growth at 10 µM [34]: 30%
